Series [1] has as its system CCRF-CEM. Put plainly: The compound was evaluated for prevention of the cytopathic effect of HIV-1 for cytopathicity of HIV-1RF in CEM-SS cells. The series is classed as functional, cell-based. Particulars: Homo sapiens. A digest of the protocol:
(§1)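 XTT-based microtiter assay of protection from HIV-1 cytopathic effect in CEM-SS cells, read as percent of uninfected drug-free control. EC50 is the concentration giving 50% protection in infected cultures. IC50 is the concentration giving 50% death of mock-infected cells. Values are averages of at least two determinations. Results were confirmed by supernatant RT and p24 levels.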
For orientation: Damage to the host cells serves as the signal in cytopathic effect assays.

The test system of series [2] is CCRF-CEM. Put plainly: 50% cytotoxic concentration for mock-infected CEM cells. The format is functional, cell-based. Particulars: Homo sapiens. An outline of the steps:
as §1

For series [3], the system named is CCRF-CEM. Description: The compound was tested for cytotoxicity in CEM-SS cells for mock-infected CEM cells. The format is functional, cell-based. The following applies: Homo sapiens. An outline of the steps:
as §1

Series [4] can be described thus: (§2) The therapeutic index of the compound is evaluated. Particulars: read-out: IC50/EC50.
Series [5] concerns CCRF-CEM. Put plainly: (§3) The compound was evaluated for prevention of the cytopathic effect of HIV-1 for cytopathicity of HIV-1RF in CEM-SS cells; NA= not active. The series is classed as functional, cell-based, Homo sapiens. An outline of the steps:
as §1

For series [6], the system named is CCRF-CEM. The series is described as §3. Particulars: Homo sapiens. The series is classed as functional, cell-based. A digest of the protocol:
as §1

Series [7] is described as follows: as §2. The format is functional.

Molecules are shown by their SMILES. Active and inactive are the calls of the source. The rule behind the calls is not given here. Some results are limits rather than exact numbers.

Here are results for twelve compounds from ChEMBL document CHEMBL1129271, “Synthesis and biological evaluation of certain alkenyldiarylmethanes as anti-HIV-1 agents which act as non-nucleoside reverse transcriptase inhibitors” (J Med Chem, 1996).

`CCCCCC=C(c1cc(Cl)c(O)c(C(=O)O)c1)c1cc(Cl)c(O)c(C(=O)O)c1` displayed an EC50 in the series with CCRF-CEM [1] of more than 91.5 µM. The compound further returned an IC50 in the series on CCRF-CEM [2] of more than 91.5 µM.
In the series on CCRF-CEM [1], `CCCCCCCCCC=C(c1cc(Br)c(OC)c(C(=O)OC)c1)c1cc(Br)c(OC)c(C(=O)OC)c1` had a half-maximal effective concentration (EC50) of more than 30 µM. In the series with CCRF-CEM [3], this compound showed an IC50 of more than 30 µM.
As for `COC(=O)c1cc(C(=CCCBr)c2cc(Cl)c(OC)c(C(=O)OC)c2)cc(Cl)c1OC`, a half-maximal response in the series on CCRF-CEM [1] (EC50) required 8 µM. The selectivity ratio in series [4] came to 2.2. In the series with CCRF-CEM [3], this compound showed an IC50 of 18 µM.
As to `CCCCCC=C(c1cc(Cl)c(OC)c(C(N)=O)c1)c1cc(Cl)c(OC)c(C(N)=O)c1`, the EC50 result in the series on CCRF-CEM [5] is given as “Not Active”. In addition, inhibition with CCRF-CEM [2] was half-maximal at 31 µM (IC50).
For `CCCCCC=C(c1cc(Cl)c(OC)c(C(=O)O)c1)c1cc(Cl)c(OC)c(C(=O)O)c1`, the NA entry in the series on CCRF-CEM [6] was “inactive”. This compound came in with an IC50 with CCRF-CEM [2] of 84 µM.
With `CCCCCC=C(c1cc(Br)cc(C(=O)OC)c1OC)c1cc(Br)cc(C(=O)OC)c1OC`, in the series with CCRF-CEM [5], the concentration for a half-maximal effect (EC50) result is recorded as “Not Active”. The compound further gave a half-inhibitory concentration (IC50) with CCRF-CEM [3] of 44 µM.
Turning to `CCCCCC=C(c1cc(Cl)c(OC)c(C(=O)N(C)C)c1)c1cc(Cl)c(OC)c(C(=O)N(C)C)c1`, the EC50 result with CCRF-CEM [5] is on record as “Not Active”. In the series on CCRF-CEM [2], this compound returned an IC50 of 21 µM.
The like results for `CCCCCC=C(c1cc(Cl)c(OC)c(C(=O)NC)c1)c1cc(Cl)c(OC)c(C(=O)NC)c1` were, in that order, “Not Active” and 21 µM.
Compound `CCCCCCCCCCCCCCCC=C(c1cc(Br)c(OC)c(C(=O)OC)c1)c1cc(Br)c(OC)c(C(=O)OC)c1` gave an EC50 with CCRF-CEM [1] of more than 28 µM. In addition, the IC50 with CCRF-CEM [3] was more than 28 µM.
On to `CCCCCC=C(c1cc(Br)c(O)c(C(=O)O)c1)c1cc(Br)c(O)c(C(=O)O)c1.N.N`, for which the EC50 result in the series on CCRF-CEM [5] is given as “Not Active”. This compound displayed an IC50 in the series on CCRF-CEM [3] of 150 µM.
In the series with CCRF-CEM [1], `CCCCCC=C(c1cc(Cl)c(OC)c(C(=O)OC)c1)c1cc(Cl)c(OC)c(C(=O)OC)c1` showed an EC50 of 16 µM. Besides, in series [7], the IC50/EC50 is more than 1.8. In the series on CCRF-CEM [2], this compound came in with a half-maximal inhibitory concentration (IC50) of more than 29.1 µM.
Take `CCCCCC=C(c1cc(Cl)c(O)c(C(=O)NO)c1)c1cc(Cl)c(O)c(C(=O)NO)c1`: the 50% effective concentration (EC50) entry in the series on CCRF-CEM [5] is given as “Not Active”. The midpoint of inhibition with CCRF-CEM [3], the IC50, lay at 37 µM.

As usually defined, the EC50 is the midpoint of the concentration-response curve. A word on the IC50: it is the point on the concentration scale where inhibition reaches its midpoint. Lower therefore signals greater potency in that assay.
